Assay results taken from ChEMBL document CHEMBL4177604, “Binding of triazole-linked galactosyl arylsulfonamides to galectin-3 affects Trypanosoma cruzi cell invasion” (Bioorg Med Chem, 2017).
Activity calls are given as the source filed them. The rule behind the calls is not given here.

Assays:
[1] = target: T1, Trans-sialidase (Trypanosoma cruzi) (UniProt Q26964); assay: Inhibition of recombinant His-tagged Trypanosoma cruzi trans-sialidase N-terminal catalytic domain at 1 mM preincubated for 10 mins followed by MuNANA addition measured over 5 mins by fluorimetric assay relative to control
T1 sequence (whole entry): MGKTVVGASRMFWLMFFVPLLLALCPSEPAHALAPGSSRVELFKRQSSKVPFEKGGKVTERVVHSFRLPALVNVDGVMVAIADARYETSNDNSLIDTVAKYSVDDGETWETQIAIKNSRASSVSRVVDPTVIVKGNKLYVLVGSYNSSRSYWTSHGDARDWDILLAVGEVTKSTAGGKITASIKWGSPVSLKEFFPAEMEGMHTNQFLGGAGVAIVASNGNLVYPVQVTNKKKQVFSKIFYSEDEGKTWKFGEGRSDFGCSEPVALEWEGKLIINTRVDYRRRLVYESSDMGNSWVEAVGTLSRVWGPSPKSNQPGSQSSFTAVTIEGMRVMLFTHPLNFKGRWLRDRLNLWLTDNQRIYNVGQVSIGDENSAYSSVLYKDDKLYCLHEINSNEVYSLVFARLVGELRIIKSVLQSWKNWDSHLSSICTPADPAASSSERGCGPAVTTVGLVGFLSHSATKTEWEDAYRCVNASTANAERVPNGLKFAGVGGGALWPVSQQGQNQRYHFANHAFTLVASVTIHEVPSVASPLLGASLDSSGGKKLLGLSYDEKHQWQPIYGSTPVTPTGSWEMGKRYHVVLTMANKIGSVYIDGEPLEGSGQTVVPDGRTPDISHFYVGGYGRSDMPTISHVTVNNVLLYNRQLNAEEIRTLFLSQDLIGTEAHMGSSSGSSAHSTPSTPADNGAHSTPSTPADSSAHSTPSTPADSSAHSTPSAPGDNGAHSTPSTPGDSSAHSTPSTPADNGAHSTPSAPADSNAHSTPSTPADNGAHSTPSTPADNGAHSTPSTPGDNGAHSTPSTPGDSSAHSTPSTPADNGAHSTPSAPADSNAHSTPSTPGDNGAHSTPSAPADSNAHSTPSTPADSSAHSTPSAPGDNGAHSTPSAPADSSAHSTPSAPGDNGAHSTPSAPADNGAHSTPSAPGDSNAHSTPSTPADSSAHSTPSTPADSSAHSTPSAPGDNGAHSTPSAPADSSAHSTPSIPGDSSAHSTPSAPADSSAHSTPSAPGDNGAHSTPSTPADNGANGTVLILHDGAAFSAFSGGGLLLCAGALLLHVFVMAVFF
How it was run: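 Recombinant His-tagged 70 kDa trans-sialidase, truncated to the catalytic N-terminal domain, in phosphate buffer pH 7. Preincubated with inhibitor at 1.0 mM final for 10 min at 26 °C. MuNANA added to 0.1 mM and released fluorescence followed over 5 min (ex 360/em 460 nm). Triplicate. %I = 100 × [1 − Vi/V0].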

Trypanosoma cruzi [2] = assay: (§1) Antitrypanosomal activity against Trypanosoma cruzi Y trypomastigote infected in monkey LLC-MK2 cells assessed as inhibition of cell invasion by trypanosoma by measuring mean number of amastigote parasites per cells at 250 uM pretreated with cells for 30 mins followed by trypomastigote infection measured after 18 hrs by panoptic dye-based optical microscopic analysis; format: functional, organism-based
How it was run: (§2)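 LLCMK2 cells adhered on coverslips, exposed to compound at 250 µM for 30 min, then infected with Y-strain trypomastigotes (1 x 10^5; 5 parasites per cell). Incubated 18 h at 37 °C, 5% CO2, then fixed, stained with panoptic dye and read by optical microscopy. Scored as % infected cells, mean amastigotes per cell, and infection index (% infected × mean parasites per cell). Triplicate.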

Trypanosoma cruzi [3] = assay: Trypanocidal activity against Trypanosoma cruzi Y trypomastigote assessed as effect on parasite viability at 31.25 to 250 uM after 48 hrs by resazurin-based assay; format: functional, organism-based
How it was run: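 Culture-derived Y-strain trypomastigotes, 1 x 10^6 per well, in RPMI 1640 with 10% FBS containing compound (250 to 31,25 µM). Held 48 h at 37 °C, 5% CO2. Resazurin added for 6 h, then read at 570 and 600 nm. Viability from OD570 minus OD600, relative to untreated parasites.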

Galectin-3 = Galectin-3 (Homo sapiens, UniProt P17931); assay: Binding affinity to recombinant human galectin-3 expressed in Escherichia coli BL21 after 3 hrs
How it was run: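 Human galectin-3 expressed in E. coli BL21, purified on lactosyl-Sepharose, immobilized at 150 µg/mL (20 mM sodium acetate, pH 4.0, 16 h, 4 °C) on NHS-activated label-free biosensor. Compound dissolved in DMSO, diluted into PBS pH 7.4 with 1% or 2% DMSO, 0.09–400 µM, triplicate. Wavelength shift (pm) read over 3 h at 25 °C, blank-subtracted. EC50 from one-site binding fit.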

LLC-MK2 = assay: Cytotoxicity against monkey LLC-MK2 cells assessed as reduction in cell viability after 48 hrs by MTT assay; format: cell-based, Macaca mulatta; details: rhesus monkey, llc-mk2, 48 h
How it was run: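 LLCMK2 cells, 1 x 10^4 per well, adhered overnight in RPMI 1640 with 10% FBS. Exposed to 500 to 67,5 µM compound in triplicate for 48 h at 37 °C, 5% CO2. MTT added for 4 h, formazan dissolved in DMSO, absorbance at 570 nm.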

Trypanosoma cruzi [4] = assay: as §1, with “LLCMK2” for “LLC-MK2”, “infection index” for “mean number of amastigote parasites per cells”, “analysis (reference value: 68)” for “analysis”; format: functional; how it was run: as §2
Trypanosoma cruzi [5] = assay: as §1, with “infected […]” for “mean number of amastigote parasites per cells”, “analysis (reference value: 63%)” for “analysis”; format: functional; parameters: scale not given: the % may be the effect or the level left; how it was run: as §2
Trans-sialidase = target: T2, Trans-sialidase (Trypanosoma cruzi, UniProt Q26964); assay: Inhibition of Trypanosoma cruzi trans-sialidase using Trifluoromethylumbelliferyl alpha-sialoside as substrate by UV/visible spectrophotometer
T2 sequence (Q26964 whole entry): T1 sequence (whole entry)

Chain of Galectin-3 (P17931 whole entry): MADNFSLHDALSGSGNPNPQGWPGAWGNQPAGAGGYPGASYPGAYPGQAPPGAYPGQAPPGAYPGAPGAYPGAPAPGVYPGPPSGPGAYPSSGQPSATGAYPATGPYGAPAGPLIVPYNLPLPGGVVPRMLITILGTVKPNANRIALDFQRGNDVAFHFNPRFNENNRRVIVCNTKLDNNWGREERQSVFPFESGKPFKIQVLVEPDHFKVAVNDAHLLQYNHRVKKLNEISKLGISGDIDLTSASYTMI

Row | SMILES | inhibition [1] [%] | Activity (Galectin-3) | EC50 (Galectin-3) [µM] | IC50 (Trans-sialidase) [µM] | Activity (Trypanosoma cruzi [2]) | Activity (Trypanosoma cruzi [3]) | Activity (LLC-MK2) | Activity_index (Trypanosoma cruzi [4]) | Activity (Trypanosoma cruzi [5])
1 | CO[C@@H]1O[C@H](CO)[C@H](O)[C@H](OCc2cn(-c3ccc(S(N)(=O)=O)cc3)nn2)[C@H]1O | 4.5 to 16 | Dose-dependent effect | 40.7 | – | Active | inactive | Non-Toxic | 28 - 44 | 47 - 54%
2 | CO[C@@H]1O[C@H](CO)[C@H](O)[C@H](OCc2cn(-c3ccc(S(=O)(=O)Nc4nc(C)cc(C)n4)cc3)nn2)[C@H]1O | 4.5 to 16 | Dose-dependent effect | 67.7 | – | Active | inactive | Non-Toxic | 28 - 44 | 47 - 54%
3 | CO[C@@H]1O[C@H](CO)[C@H](O)[C@H](OCc2cn(-c3ccc(S(=O)(=O)Nc4ccccn4)cc3)nn2)[C@H]1O | 4.5 to 16 | – | – | – | Active | inactive | Non-Toxic | 28 - 44 | 47 - 54%

Second part, led by results:

Row | inhibition [1] [%] | Activity (Galectin-3) | EC50 (Galectin-3) [µM] | IC50 (Trans-sialidase) [µM] | SMILES | Activity (Trypanosoma cruzi [2]) | Activity (Trypanosoma cruzi [3]) | Activity (LLC-MK2) | Activity_index (Trypanosoma cruzi [4]) | Activity (Trypanosoma cruzi [5])
4 | 88 | Dose-dependent effect | 205 | – | CO[C@@H]1O[C@H](CO)[C@H](O)[C@H](OCc2cn(-c3ccc(S(=O)(=O)NC(C)=O)cc3)nn2)[C@H]1O | Active | inactive | Non-Toxic | 28 - 44 | 47 - 54%
5 | 4.5 to 16 | Dose-dependent effect | 18.3 | – | COc1cc(NS(=O)(=O)c2ccc(-n3cc(CO[C@H]4[C@@H](O)[C@@H](CO)O[C@@H](OC)[C@@H]4O)nn3)cc2)nc(OC)n1 | Active | inactive | Non-Toxic | 20 | 38%
6 | 4.5 to 16 | Dose-dependent effect | 17.2 | – | CO[C@@H]1O[C@H](CO)[C@H](O)[C@H](OCc2cn(-c3ccc(S(=O)(=O)Nc4cc(C)on4)cc3)nn2)[C@H]1O | Active | inactive | Non-Toxic | 20 | 41%
7 | 4.5 to 16 | – | – | – | CO[C@@H]1O[C@H](CO)[C@H](O)[C@H](OCc2cn(-c3ccc(S(=O)(=O)Nc4nccc(C)n4)cc3)nn2)[C@H]1O | Active | inactive | Non-Toxic | 28 - 44 | 47 - 54%
8 | – | – | – | 0.6 | Cc1ccc(S(=O)(=O)N2c3ccccc3C(=O)/C(=C/c3ccc(O)c(O)c3)C2c2ccc(O)c(O)c2)cc1 (stereo not drawn) | – | – | – | – | –
